The record followed here is article PMC12059366 (Biomolecules & Therapeutics, 2025).

Data set [1] concerns complementary DNAs. Description: Melting temperature. The data set is classed as binding. As to conditions: 2 μM PNA-DNA duplex, 10 mM sodium phosphate pH 7.0, 0.1 M NaCl; absorbance at 260 nm, 25°C to 90°C at 1.0°C per minute.
For data set [2], the system named is IDO1. Put plainly: IDO1 gene expression by q-RT-PCR in IFNγ-treated human keratinocytes. The following applies: compound 24 h before IFNγ, n=3. The data set is classed as cell-based. Put shortly: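 Primary neonatal foreskin human keratinocytes in supplemented KBM Gold medium were pretreated with test PNA for 24 h, then given recombinant human IFNγ in KBM Gold basal medium. The control was scrambled PNA at 0.1 μM. RNA was extracted with TRIzol and RNeasy, then reverse-transcribed. IDO1 was measured by TaqMan q-RT-PCR against RPL13A using the Pfaffl method. Results are mean ± SD, n=3, t-test.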

Data set [3] has as its system IL-8. Put plainly: IL-8 level by ELISA in supernatants of IFNγ-treated human keratinocytes. Format: cell-based. The following applies: concentration-dependent, n=3. In general terms: In an ELISA, binding on a coated surface is turned into a signal by an enzyme label.
In data set [4] the test system is IDO1 pre-mRNA. Description: IDO1 gene expression by q-RT-PCR in human keratinocytes. Format: cell-based. As to conditions: non-cytotoxic concentrations (Fig. 2B, 2C), n=3.
Data set [5] has as its system PGE2. Put plainly: PGE2 level by ELISA in supernatants of IFNγ-treated human keratinocytes. Format: cell-based. The following applies: concentration-dependent, n=3.
For data set [6], the system named is IL-6. Put plainly: IL-6 level by ELISA in supernatants of IFNγ-treated human keratinocytes. The data set is classed as cell-based. The following applies: concentration-dependent, n=3.

Consider CG*^2TA*C*TTTGA*TTG*^2 [Compound 4], for which the “Tm (binding affinity to complementary DNA)” value in data set [1] stood at 72.07 °C.
Take “Compound 2: modified PNA oligomer with cationic lipid-bearing nucleobases targeting IDO1 pre-mRNA (CTCCAAACCTTACG; PNA; cationic lipid-bearing nucleobases)”: the “Tm (binding affinity to complementary DNA)” value in data set [1] was found to be 82.07 °C. The IDO1 expression entry in data set [2] was “significantly inhibits IDO1 expression”. Moreover, the “IL-8 level in cell culture supernatant” value in data set [3] was “effectively reduced”. Besides, the “IDO1 gene expression, concentration-dependent analysis” value in data set [4] is “significant inhibitory effect”. Moreover, the “PGE2 level in cell culture supernatant” value in data set [5] is given as “effectively reduced”. Moreover, in data set [6], the “IL-6 level in cell culture supernatant” value is recorded as “effectively reduced”.
